Screening results deposited in PubChem BioAssay by The Scripps Research Institute Molecular Screening Center.
Compounds with a hit are over-represented: about 3.9% of the library has one in this group of screens.
HTR2A ag: mouse HTR2A agonism via beta-arrestin recruitment; AID 624169; actives 0.66% (n = 360,000); P35363; activation, % at 7.6 µM; CHO-K1 mHTR2A beta-arrestin complementation, luminescence; percent of 30 µM serotonin response;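 active = activation above a run cutoff, the mean activation of all tested compounds plus 3 SD, cut at about 14% in these data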
TAAR1 agonist: agonists of human TAAR1. Q96RJ0. CHO RD-HGA16 TAAR1, Fluo-8 calcium fluorescence; vehicle wells 0%, saturating PEA agonist 100%. activation, % at 3 µM. actives 0.99% (n = 360,000). AID 624467;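 active = activation above the mean activation of all test compounds in the run plus 3 SD, cut at about 38% in these data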
Target sequence (Q96RJ0 whole entry, looked up): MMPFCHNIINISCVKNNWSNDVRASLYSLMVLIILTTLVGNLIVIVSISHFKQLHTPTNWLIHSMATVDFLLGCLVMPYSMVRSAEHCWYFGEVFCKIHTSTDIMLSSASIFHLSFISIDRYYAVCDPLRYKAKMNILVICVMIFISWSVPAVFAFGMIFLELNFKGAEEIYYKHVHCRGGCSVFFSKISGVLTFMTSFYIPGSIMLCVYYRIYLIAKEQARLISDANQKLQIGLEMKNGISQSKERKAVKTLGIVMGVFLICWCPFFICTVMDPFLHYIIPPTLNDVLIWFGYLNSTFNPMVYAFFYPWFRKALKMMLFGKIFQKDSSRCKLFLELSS
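Repeats: no replicates (n 1) | Material: CHO-derived RD-HGA16 cells with stable Gα16 and human TAAR1 | Technique: Kinetic Fluo-8 calcium fluorescence | Schedule: 17-24 h seeding, 75 min 37 °C dye, 30 min RT | Evaluation: % activation from peak over basal fluorescence ratio, DMSO-to-PEA scaled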
M1 PAM: human CHRM1 positive allosteric modulation; P11229; CHO-K1 hM1, Fluo-8 calcium fluorescence, ACh EC20; 0% = ACh EC20, 100% = maximal ACh; activation, % at 3 µM; actives 0.088% (n = 360,000); in the data active = activation above about 19%, passing the limit was not always enough
TAAR1 antag: antagonists of human TAAR1; Q96RJ0; CHO RD-HGA16 TAAR1, Fluo-8 calcium fluorescence, antagonist; inhibition, % at 3 µM; actives 1.5% (n = 360,000); AID 624466;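 active = inhibition above a per-plate cutoff, the mean inhibition of test compounds on that plate plus 3 SD, cut at about 49% in these data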
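Material: RD-HGA16 CHO cells with stable hTAAR1 and Gα16; Dosing: single nominal final test compound concentration of 3 µM; Schedule: seeding 17-24 h prior, 75-min 37 °C, 30-min RT dye loading; Detection: kinetic Fluo-8 calcium fluorescence measurement; Measure: % inhibition from peak post-agonist over basal fluorescence ratio; Benchmarks: vehicle and agonist controls.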
CHRM1 agonist: human M1 muscarinic receptor agonism | P11229 | CHO-K1 hM1, Fluo-8 calcium fluorescence, agonist mode; 0% DMSO, 100% acetylcholine EC100 | activation, % at 3 µM | actives 0.33% (n = 360,000) | AID 588814;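 active = activation above the run's mean compound activation plus 3 SD, cut at about 16% in these data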;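 also: peak over basal fluorescence ratio within a 140 s kinetic read after compound addition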
CHRM1 antagonist: antagonists of human M1 muscarinic receptor; P11229; CHO-K1 hM1, Fluo-8 calcium fluorescence, ACh EC80 antagonist; inhibition, % at 3 µM; actives 1.3% (n = 360,000);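 active = percent inhibition above its own plate's cutoff, namely the mean of that plate's compound wells plus 3 SD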;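 also: peak over basal fluorescence ratio during 140 s after agonist addition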
TAAR1 ag confirm: confirmation of human TAAR1 agonists; shares compounds with TAAR1 agonist; CHO RD-HGA16 TAAR1, Fluo-8 calcium fluorescence; scaled: DMSO 0%, maximal phenethylamine 100%; activation, % at 3 µM; actives 82% (n = 2,400); AID 651783;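 active = activation above a cutoff set at the run's mean compound activation plus 3 SD, cut at about 39% in these data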
Ga16 ag counter: nonselective agonist in parental cells, TAAR1 agonist counter-screen; shares compounds with TAAR1 agonist; CHO-Ga16 parental, Fluo-8 calcium fluorescence; normalized to maximal ATP response, DMSO zero; activation, % at 3 µM; actives 50% (n = 2,400); AID 651787;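 active = activation above the run cutoff, the mean activation over all tested wells plus 3 SD, cut at about 12% in these data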
TAAR1 desens: TAAR1 response desensitization, agonist counter-screen; shares compounds with TAAR1 agonist; CHO RD-HGA16 hTAAR1, Fluo-8 calcium, beta-PEA response inhibition; inhibition, % at 3 µM; actives 46% (n = 2,400); AID 651951;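 active = inhibition above the run cutoff, the mean inhibition of all test compounds plus 3 SD, cut at about 49% in these data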;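 also: beta-PEA stimulus applied at its EC80; loss of beta-PEA calcium signal after compound pretreatment read as receptor desensitization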
Ga16 nonsel ant: counter-screen for TAAR1 agonists: nonselective Ga16 antagonists. shares compounds with TAAR1 agonist. CHO-Ga16 ATP-induced calcium, Fluo-8 fluorescence. inhibition, % at 3 µM. AID 651952. actives 39% (n = 2,400);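 active = inhibition above the plate's mean compound inhibition plus 3 SD, computed per plate, cut at about 22% in these data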
A number is an active result; n = inactive; x = not tested or not shown.

SMILES	HTR2A ag	TAAR1 agonist	M1 PAM	TAAR1 antag	CHRM1 agonist	CHRM1 antagonist	TAAR1 ag confirm	Ga16 ag counter	TAAR1 desens	Ga16 nonsel ant
COCC(=O)N(C)C[C@H]1N[C@@](C)(C(=O)OC)[C@H]2C(=O)N(C)C(=O)[C@@H]12	n	n	n	n	n	n	x	x	x	x
CC1C(=O)N(Cc2cn(CCC3OCCCO3)nn2)CCS(=O)(=O)N1Cc1ccc(-c2ccc(F)cc2)cc1 (configuration not stated)	n	n	n	n	n	n	x	x	x	x
COc1ccc2cc(C(c3nnnn3C3CCCC3)N3CCc4ccccc4C3)c(=O)[nH]c2c1 (configuration not stated)	n	46	n	n	n	n	39	n	n	n
CCC(C)(C#CCN1CCCCC1)OC(C)=O (configuration not stated)	n	n	n	n	n	n	x	x	x	x
COc1ccc(Cl)cc1C(=O)NNC(=S)NC(=O)c1cc(-c2ccccc2)nc2ccccc12	n	104	n	75	n	n	114	96	102	87
COCc1cc(N2CCNC[C@@H]2C)ccc1N1CCN(Cc2ccccc2)[C@H](C)C1	x	n	x	n	x	x	x	x	x	x
Cc1cc(C)c2c(c1)/C(=N/NC(=O)c1cc(C)oc1C)CCC2	n	82	n	n	n	n	n	n	n	n
Oc1ccc(CN2CCc3ccccc3C2)c2cccnc12	n	81	n	62	n	n	77	n	n	n
CCOC(=O)Nc1sc2c(c1C(=O)OCC)CCC2	n	n	n	n	n	n	x	x	x	x
O=C(CNC(=O)c1cccc(Cl)c1)N/N=C/C=C/c1ccccc1	n	46	n	n	n	n	77	15	67	n
COc1cc(-c2cc(C(=O)Nc3ccc(S(N)(=O)=O)cc3)c3ccccc3n2)cc(OC)c1OC	n	n	n	n	n	n	x	x	x	x
CCOc1ccc(S(=O)(=O)N(C)c2ccc(OCC(=O)NCc3ccc(C(=O)OC)cc3)cc2)cc1	n	n	n	n	n	n	x	x	x	x
O=C(COc1ccc(Br)cc1CNCCc1ccccc1)NCc1ccccc1	n	94	n	69	n	36	89	25	80	43
Cc1c(Cl)cccc1NC(=O)Nc1ccc(C(N)=O)cc1	n	52	n	n	n	n	60	n	n	n
Cc1nc(C(F)(F)F)c(C(=O)O)cc1-c1nc(-c2ccccc2)cs1	n	n	n	n	n	n	x	x	x	x
O=C1/C(=C\c2cccc(O)c2O)SC(=S)N1Cc1ccccc1	n	50	n	n	n	n	n	18	n	29
CCOC(=O)c1cnn(-c2ncnc3sc4c(c23)CCC4)c1N	n	n	n	n	n	n	x	x	x	x
CCCOC1CCCN(C(=O)c2cc(Cl)c(Cl)cc2C(=O)O)C1 (configuration not stated)	n	65	n	n	60	52	82	n	51	n
O=C(Nc1c(F)cc(F)cc1Br)c1cc(-c2ccco2)on1	n	54.6	n	n	n	n	55.9	n	n	n
c1ccc(COc2ccc(OCCCNC3CCCC3)cc2)cc1	n	53	n	n	n	29	79	24	49	n
CCCNC(=O)c1ccc(N2CCC3(CC2)CC(c2cccc(Br)c2)=NO3)c(N)c1	n	n	n	n	n	n	x	x	x	x
